This is an account of results in ChEMBL document CHEMBL4041513, “In silico identification, design and synthesis of novel piperazine-based antiviral agents targeting the hepatitis C virus helicase” (Eur J Med Chem, 2017).

For one series, the system named is Hepatitis C virus. The experiment in a line: Antiviral activity against HCV genotype 1b infected in human HuH5.2 cells with persistent I389luc-ubi-neo/NS3-3'/5.1 replicon after 72 hrs by luciferase reporter gene assay. In kind it is functional, cell-based, Hepacivirus hominis. The conditions noted are these: Huh-5-2, 72 h. The procedure, abridged: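 Huh 5-2 cells carrying the genotype 1b I389luc-ubi-neo/NS3-3'/5.1 replicon were seeded at 6 500 cells/well in Geneticin-free DMEM/10% FCS and left overnight. Compounds from DMSO stocks were added in a four-step 1-to-5 series for the first screen or an eight-step 1-to-2 series for dose-response curves, then 72 h at 37 °C. Luciferase luminescence after lysis, as % of untreated controls, gave EC50; mean of ≥2 experiments.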
A general note: In antiviral work, replicon cells carry a viral genome segment that copies itself.

Series [1] is described as follows: Cytotoxicity against human HuH5.2 cells assessed as reduction in cell viability after 72 hrs by MTS assay. Format: cell-based, Huh-5-2. Summed up: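 Huh 5-2 cells carrying the genotype 1b I389luc-ubi-neo/NS3-3'/5.1 replicon were seeded at 6 500 cells/well in medium without Geneticin one day ahead. Compounds (DMSO stock) were added as 1:5 four-step or 1:2 eight-step dilutions for 72 h at 37 °C.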
A general note: Tetrazolium dyes change colour on reduction, which living cells bring about.

Series [2] is described as follows: Selectivity index, ratio of CC50 for human HuH5.2 cells to EC50 for HCV genotype 1b infected in human HuH5.2 cells with persistent I389luc-ubi-neo/NS3-3'/5.1 replicon.
Series [3] is described as follows: Inhibition of HCV NS3 helicase DNA unwinding activity using fluorescent DNA substrate by molecular beacon assay. Set-up: species or system Hepacivirus hominis. Summed up:
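Molecular beacon unwinding reaction: 25 mM MOPS pH 6.5, 1.25 mM MgCl2, 5% DMSO, 5 µg/ml BSA, 0.01% Tween20, 0.05 mM DTT, 5 nM fluorescent DNA substrate, 12.5 nM NS3h, 1 mM ATP. Duplicate two-fold dilutions spanned 1 mM to 0.78 µM. Data normalised to no-inhibitor and no-enzyme controls; IC50 from variable-slope Hill fit.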

A short description of series [4]: Inhibition of DNA oligonucleotide binding to HCV NS3 helicase. Set-up: species or system Hepacivirus hominis. The procedure, abridged: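 Compounds run in duplicate two-fold series from 1 mM to 0.78 µM; normalised to no-inhibitor and no-enzyme controls; IC50 by variable Hill-slope dose-response fit.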
Series [5] can be described thus: Inhibition of HCV NS3 helicase ATP hydrolysis activity in presence of poly(U) RNA. Set-up: species or system Hepacivirus hominis. The procedure, abridged: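 ATPase run with RNA: 25 mM MOPS pH 6.5, 1.25 mM MgCl2, 15 µM poly(U), 6 nM NS3h, 5 µg/mL BSA, 0.001% Tween 20. Duplicate two-fold compound series from 1 mM to 0.78 µM; normalised to no-inhibitor and no-enzyme controls; IC50 from variable Hill-slope fit. A separate poly(U) titration gave K_RNA, fit assuming unchanged Vmax.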

Series [6] has as its system Hepacivirus hominis. Description: Inhibition of HCV NS3 helicase ATP hydrolysis activity at 1 mM in absence of poly(U) RNA.
Series [7] in a line: Binding affinity to HCV genotype 2A JFH1 protease domain truncated NS3 helicase by fluorescence assay. Details: species or system Hepatitis C virus JFH-1. Summed up: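 Intrinsic tryptophan fluorescence titration (ex 280 nm, em 340 nm) of NS3h, the JFH1 genotype 2a NS3 helicase domain without protease, at 100 nM, with compound alone as reference. Intensities corrected for dilution and inner-filter effects, then globally fit to a quadratic binding equation for Kd.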

The test system of series [8] is Hepacivirus hominis. Description: Selectivity ratio of inhibition of DNA oligonucleotide binding to HCV NS3 helicase to inhibition of HCV NS3 helicase ATP hydrolysis activity.

Structures are written as SMILES. Calls of active or inactive are those of the source. The calls are words filed in the database; no cut-off is given here.

The EC50 is the concentration that produces a half-maximal response. By CC50 is commonly meant the concentration at which the toxic effect on the cells reaches its halfway point. Usually IC50 stands for the concentration at which inhibition is half-maximal. For orientation: EC90 means the concentration needed for an effect of 90%. A high value points to a need for much substance. One may read the Kd as the equilibrium constant for the complex coming apart. Lower therefore signals a tighter complex.

`O=S(=O)(NCCCN1CCN(CCCNS(=O)(=O)c2ccc(Cl)cc2)CC1)c1ccc(Cl)cc1`: the EC50 in the series with Hepatitis C virus lay in the range of 13 to 13.8 µM. For the same molecule, the CC50 at 72 h in [1] is over 182 µM. Besides, the “Ratio CC50/EC50” value in [2] is reported as >13.2 - 14. Also, the figures for the IC50 in series [3], in series [4] and in series [5] were over 1 mM, over 1 mM and over 1000 µM, respectively.

For `O=C(CCNS(=O)(=O)c1ccc(Cl)cc1)N1CCN(C(=O)CCNS(=O)(=O)c2ccc(Cl)cc2)CC1`, the CC50 at 72 h in series [1] is over 86.6 µM. Further, the IC50 is over 1 mM in [3], over 1 mM in series [4] and over 1000 µM in series [5].

As to `CC(C)(C)c1ccc(S(=O)(=O)NCCCN2CCN(CCCNS(=O)(=O)c3ccc(C(F)(F)F)cc3)CC2)cc1`, in the series on Hepatitis C virus, a half-maximal response (EC50) required 6.62 µM and the EC90 came to 13.8 µM. In addition, the cytotoxic concentration (CC50) at 72 h in series [1] worked out at 28.7 µM. In series [2], the “Ratio CC50/EC50” value was 4.3. In series [3], this molecule returned an IC50 of over 1 mM.

Consider `CC(C)(C)c1ccc(S(=O)(=O)NCCCN2CCN(CCCNS(=O)(=O)c3ccc(-c4ccccc4)cc3)CC2)cc1`, for which, in the series with Hepatitis C virus, a half-maximal effect (EC50) was put at 1.3 µM. Also, in the series with Hepatitis C virus, the EC90 came out at 3.05 µM. Besides, the CC50 at 72 h in series [1] came out at 4.78 µM. In addition, in series [2], the “Ratio CC50/EC50” value is reported as 3.7. The values for the IC50 in [3], in series [4] and in series [5] were 0.09 mM, 0.2 mM and 21 µM, respectively. Further, the inhibition entry in the series with Hepacivirus hominis [6] is “inactive”. For the same molecule, the Kd in series [7] turned out to be 570 nM. For the same molecule, the Selectivity ratio with Hepacivirus hominis [8] stood at 10.

`CC(C)(C)c1ccc(S(=O)(=O)NCCCN2CCN(CCCNS(=O)(=O)c3ccc(C(C)(C)C)cc3)CC2)cc1`: the response with Hepatitis C virus was half-maximal at 8.7 µM (EC50). Besides, in the series on Hepatitis C virus, the EC90 worked out at 42.9 µM. Moreover, in series [1], the 50% cytotoxic concentration (CC50) at 72 h amounted to 97.2 µM. Moreover, the “Ratio CC50/EC50” value in series [2] was 11.2. The results for the IC50 in series [3], in series [4] and in series [5] were 0.31 mM, over 1 mM and 590 µM, respectively.

As to `O=S(=O)(NCCCN1CCN(CCCNS(=O)(=O)c2ccc(-c3ccccc3)cc2)CC1)c1ccccc1`, in the series with Hepatitis C virus, the EC50 is 4 µM. For the same molecule, the CC50 at 72 h in series [1] is 14 µM. Also, in [2], the “Ratio CC50/EC50” value amounted to 3.5. The molecule further gave an IC50 in [3] of over 1 mM.

Turning to `O=C(CCNS(=O)(=O)c1ccc(-c2ccccc2)cc1)N1CCN(CCCNS(=O)(=O)c2ccc(-c3ccccc3)cc2)CC1`, in the series on Hepatitis C virus, the midpoint of the response, the EC50, lay at 3.03 µM. The CC50 at 72 h in series [1] is 66.9 µM. The “Ratio CC50/EC50” value in series [2] worked out at 22.1. Further, the IC50 in [3] was over 1 mM.
